For one test, the system named is Canis familiaris. The experiment in a line: Dose causing a 50% increase of coronary blood flow in anesthetized dogs relative to the flow increase caused by injection of 1 microg of nifedipine (100%) after intracoronary administration. It is filed as functional, Canis lupus familiaris, Coronary artery. A digest of the protocol:
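Anesthetized dogs; compound dissolved in 30% DMF, diluted with saline, injected into the coronary artery. Perfusion pressure and systemic blood pressure measured by pressure transducers.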

Test [1] in a line: Ratio of vasorelaxant effect on KCl-Induced contraction of rat aorta to that of porcine coronary artery. It is filed as functional.
Another test is filed under the species Sus scrofa. Briefly: Vasorelaxant effect on KCl-Induced contraction of porcine coronary artery. It is filed as functional.
The species entered for the next test is Rattus norvegicus. The experiment in a line: Vasorelaxant effect on KCl-Induced contraction of rat aorta. The class given is functional. A digest of the protocol: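 Isolated strips in Krebs-Henseleit solution, 37 °C, gassed with 95% O2/5% CO2, under 1 g resting load; isometric tension recorded. Strips contracted with 30 or 40 mM KCl. Cumulative concentration-relaxation curves; mean IC50 taken as concentration giving 50% relaxation of the KCl-induced contraction.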

Test [2] can be described thus: Vasorelaxant effect on KCl-Induced contraction of porcine coronary artery vs rat aorta. The class given is functional. A digest of the protocol: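 Isolated porcine coronary artery and rat aortic strips in organ bath, Krebs-Henseleit solution, 37 °C, gassed 95% O2/5% CO2; isometric tension under 1 g resting load. Strips contracted with 30 or 40 mM KCl. Mean IC50 (50% relaxation of KCl-induced contraction) from concentration-relaxation curves in each tissue.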

As to `CCOCC1(COCC)Oc2ccc(C#N)cc2[C@@H](N=C(NC#N)c2cccnc2)[C@@H]1O`, the ED50 with Canis familiaris is over 30 µg.
In the test with Canis familiaris, `COCC1(COC)Oc2ccc([N+](=O)[O-])cc2[C@@H](N=C(NC#N)c2cccnc2)[C@@H]1O` came in with an ED50 of 4.4 µg.
Still for that read-out and setting: in the case of `COCC1(COC)Oc2ccc(C#N)cc2[C@@H](Nc2ccc(=O)n(CCSC)n2)[C@@H]1O` it was 3.3 µg; in that of `COCC1(COC)Oc2ccc(C#N)cc2[C@@H](Oc2ccc(=O)n(C)n2)[C@@H]1O`, 6.4 µg.
`N#CNC(=N[C@@H]1c2cc(C#N)ccc2OC2(COCOC2)[C@H]1O)c1cccnc1` showed an ED50 with Canis familiaris of over 30 µg.
Regarding `COCC1(COC)Oc2ccc(C#N)cc2[C@@H](Nc2ccc(O)nn2)[C@@H]1O`, the ED50 with Canis familiaris was determined as 6.2 µg.
Consider `CC1(COc2ccccc2)Oc2ccc(C#N)cc2[C@@H](N=C(NC#N)c2cccnc2)[C@@H]1O` (stereo partly drawn), for which the ED50 in the test on Canis familiaris is over 30 µg.
Same read-out and setting: as for `COCC1(COC)Oc2ccc(C#N)cc2[C@@H](N=C(C)NC#N)[C@@H]1O`, the figure is 6 µg; as for `COCC1(COC)Oc2ccc(C#N)cc2[C@@H](Nc2ccc(=O)n(Cc3ccccc3)n2)[C@@H]1O`, 28 µg.
On to `COCCn1nc(N[C@@H]2c3cc(C#N)ccc3OC(COC)(COC)[C@H]2O)ccc1=O`, for which the ED50 in the test on Canis familiaris stood at 4.1 µg.
`COCC1(COC)Oc2ccc(C#N)cc2[C@@H](NC(=O)Nc2ccccc2)[C@@H]1O` registered an ED50 in the test on Canis familiaris of over 30 µg.
As for `COCC1(COC)Oc2ccc(C#N)cc2[C@@H](Nc2ccc(=O)n(-c3ccc([N+](=O)[O-])cc3)n2)[C@@H]1O`, the ED50 in the test on Canis familiaris is over 30 µg.
As for `COCC1(COC)Oc2ccc(C#N)cc2[C@@H](N=C(NC#N)Nc2ccccc2)[C@@H]1O`, the ED50 in the test with Canis familiaris is over 30 µg.
In turn, `COCC1(COC)Oc2ccc(C#N)cc2[C@@H](Nc2ccc(=O)n(CCC(=O)OC)n2)[C@@H]1O` came in with an ED50 in the test with Canis familiaris of 2.3 µg.
With `CC1(C)Oc2ccc(C#N)cc2[C@@H](N=C(NC#N)c2cccnc2)[C@@H]1O`, the ED50 in the test on Canis familiaris was 1.3 µg.
Usually IC50 stands for the midpoint of a concentration-inhibition curve. Higher therefore signals lower potency. `O=C(NCCO[N+](=O)[O-])c1cccnc1` [NICORANDIL]: the Ratio in test [1] came out at 4.06. Also, the 50% inhibitory concentration (IC50) in the test listed under Sus scrofa amounted to 3.2 µM; in the test filed under Rattus norvegicus, 13 µM.
`CCCCCCCn1nc(N[C@@H]2c3cc(C#N)ccc3OC(COC)(COC)[C@H]2O)ccc1=O` returned an ED50 in the test with Canis familiaris of 13 µg.
In turn, `COCC1(COC)Oc2ccc(C#N)cc2[C@@H](N=C(NC#N)c2cccnc2)[C@@H]1O` gave an ED50 in the test on Canis familiaris of 14 µg.
With `COCC1(COC)Oc2ccc(C#N)cc2[C@@H](Nc2ccc(=O)n(CC(F)(F)F)n2)[C@@H]1O`, in the test with Canis familiaris, the ED50 amounted to 6.4 µg.
The same measure, in the same setting: in the case of `COCC1(COC)Oc2ccc(C#N)cc2[C@@H](Nc2ccc(=O)n(CC(=O)O)n2)[C@@H]1O` it was over 30 µg; in that of `COCC1(C)Oc2ccc(C#N)cc2[C@@H](N=C(NC#N)c2cccnc2)[C@@H]1O` (stereo partly drawn), 17 µg.
Take `COCC1(COC)Oc2ccc(C#N)cc2[C@@H](Nc2ccc(=O)n(CC#N)n2)[C@@H]1O`: the ED50 in the test on Canis familiaris turned out to be 5 µg.
On the same count and under the same terms, as for `COCC1(COC)Oc2ccc(C#N)cc2[C@@H](Nc2ccc(=S)n(C)n2)[C@@H]1O`, the figure is 24 µg.
In the case of `COC(=O)C1=C(C)NC(C)=C(C(=O)OC)C1c1ccccc1[N+](=O)[O-]` [NIFEDIPINE], the Ratio in test [2] amounted to 1. In addition, the IC50 in the test listed under Sus scrofa and in the test listed under Rattus norvegicus was 0.0036 µM throughout.
In turn, `CCCn1nc(N[C@@H]2c3cc(C#N)ccc3OC(COC)(COC)[C@H]2O)ccc1=O` yielded an ED50 in the test on Canis familiaris of 1.5 µg.
In the case of `COCC1(COC)Oc2ccc(Br)cc2[C@@H](N=C(NC#N)c2cccnc2)[C@@H]1O`, in the test on Canis familiaris, the ED50 is 20 µg.
The same measure, in the same setting: in the case of `COCC1(COC)Oc2ccc(C#N)cc2[C@@H](Nc2ccc(=O)n(CC(=O)OC)n2)[C@@H]1O` it was 17 µg; in that of `COCC1(COC)Oc2ccc(C#N)cc2[C@@H](Nc2ccc(=O)n(CC3CC3)n2)[C@@H]1O`, 1.5 µg; in that of `COCC1(COC)Oc2ccc(C#N)cc2[C@@H](Nc2ccc(=O)n(CCF)n2)[C@@H]1O`, 1.8 µg.
As to `CC1(C)Oc2ccc(C#N)cc2[C@@H](N2CCCC2=O)[C@@H]1O` [LEVCROMAKALIM], in test [2], the Ratio was 0.81. Besides, the IC50 is 0.36 µM in the test listed under Sus scrofa and 0.29 µM in the test filed under Rattus norvegicus.
For `COCC1(COC)Oc2ccc(C#N)cc2[C@@H](Nc2ccc(=O)n(C)n2)[C@@H]1O`, in test [1], the Ratio was 2.73. The compound further displayed an ED50 in the test on Canis familiaris of 0.58 µg. The IC50 in the test filed under Rattus norvegicus is 0.3 µM.
For the compound `COCC1(COC)Oc2ccc(C#N)cc2[C@@H](N=C(NC#N)c2ccccc2)[C@@H]1O`, in the test with Canis familiaris, the ED50 stood at 5.4 µg.
On to `COCC1(COC)Oc2ccc(C#N)cc2[C@@H](Nc2ccc(=O)n(C(C)C)n2)[C@@H]1O`, for which the ED50 in the test on Canis familiaris came to 1.3 µg.
In turn, `CCn1nc(N[C@@H]2c3cc(C#N)ccc3OC(COC)(COC)[C@H]2O)ccc1=O` returned an ED50 in the test with Canis familiaris of 0.57 µg.
With `C=CCn1nc(N[C@@H]2c3cc(C#N)ccc3OC(COC)(COC)[C@H]2O)ccc1=O`, in the test with Canis familiaris, the ED50 was found to be 1.2 µg.
The compound `COCC1(COC)Oc2ccc(C#N)cc2[C@@H](Nc2ccc(=O)n(CC[N+](=O)[O-])n2)[C@@H]1O` yielded an ED50 in the test on Canis familiaris of 1.6 µg.
In the test on Canis familiaris, `COCC1(COC)Oc2ccc(Br)cc2[C@@H](Nc2ccc(=O)n(C)n2)[C@@H]1O` had an ED50 of 2.3 µg.
In the test with Canis familiaris, `COCC1(COC)Oc2ccc(C#N)cc2[C@@H](NC(=O)c2cccnc2)[C@@H]1O` returned an ED50 of 14 µg.
With `COCC1(COC)Oc2ccc([N+](=O)[O-])cc2[C@@H](Nc2ccc(=O)n(C)n2)[C@@H]1O`, the ED50 in the test on Canis familiaris was 1.1 µg.
On the same count and under the same terms, as for `CCCC1(C)Oc2ccc(C#N)cc2[C@@H](N=C(NC#N)c2cccnc2)[C@@H]1O` (stereo partly drawn), the figure is 20 µg.

Source of the values: ChEMBL document CHEMBL1129648, “Synthesis and selective coronary vasodilatory activity of 3,4-dihydro-2,2-bis(methoxymethyl)-2H-1-benzopyran-3-ol derivatives: novel potassium channel openers” (J Med Chem, 1996).
